Reference: ChEMBL document CHEMBL1134972, “Discovery of a potent and selective COX-2 inhibitor in the alkoxy lactone series with optimized metabolic profile” (Bioorg Med Chem Lett, 2002)
pIC50: −log10 of the molar value.

Columns and labels:
[1] = biological target: Prostaglandin G/H synthase 1 (Homo sapiens, UniProt P23219); experiment: In vitro inhibitory potency against Prostaglandin G/H synthase 1 in human whole blood assay; type: tissue-based; details: for pIC50: read-out: IC50
[2] = Half-life in rat; type: ADME, organism-based; details: in vivo
Outline: (§1)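 Rat pharmacokinetics at a 10 mg/kg dose, reporting half-life, Cmax (μM) and bioavailability (%).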

Rattus norvegicus [3] = species on record: Rattus norvegicus; experiment: Antiinflammatory activity by using Rat adjuvant arthritis assay; type: functional
Outline: (§2)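 Rat in vivo models (paw edema, pyresis, hyperalgesia, adjuvant arthritis), with activity expressed as ED50 in mg/kg.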

Rattus norvegicus [4] = experiment: Antiinflammatory activity by using Rat paw edema assay; type: functional; outline: as §2
[5] = Bioavailability in rat; type: ADME, organism-based; details: in vivo; outline: as §1
[6] = Cmax in rat; type: ADME, organism-based; details: in vivo; outline: as §1
Rattus norvegicus [7] = species on record: Rattus norvegicus; experiment: Antiinflammatory activity by using Rat pyresis assay; type: functional; outline: as §2
Rattus norvegicus [8] = species on record: Rattus norvegicus; experiment: Antiinflammatory activity by using Rat hyperalgesia assay; type: functional; outline: as §2
[9] = biological target: T1, Prostaglandin G/H synthase 2 (Homo sapiens, UniProt P35354); experiment: In vitro inhibitory potency against Prostaglandin G/H synthase 2 in human whole blood assay; type: tissue-based
T1 sequence (P35354 whole entry): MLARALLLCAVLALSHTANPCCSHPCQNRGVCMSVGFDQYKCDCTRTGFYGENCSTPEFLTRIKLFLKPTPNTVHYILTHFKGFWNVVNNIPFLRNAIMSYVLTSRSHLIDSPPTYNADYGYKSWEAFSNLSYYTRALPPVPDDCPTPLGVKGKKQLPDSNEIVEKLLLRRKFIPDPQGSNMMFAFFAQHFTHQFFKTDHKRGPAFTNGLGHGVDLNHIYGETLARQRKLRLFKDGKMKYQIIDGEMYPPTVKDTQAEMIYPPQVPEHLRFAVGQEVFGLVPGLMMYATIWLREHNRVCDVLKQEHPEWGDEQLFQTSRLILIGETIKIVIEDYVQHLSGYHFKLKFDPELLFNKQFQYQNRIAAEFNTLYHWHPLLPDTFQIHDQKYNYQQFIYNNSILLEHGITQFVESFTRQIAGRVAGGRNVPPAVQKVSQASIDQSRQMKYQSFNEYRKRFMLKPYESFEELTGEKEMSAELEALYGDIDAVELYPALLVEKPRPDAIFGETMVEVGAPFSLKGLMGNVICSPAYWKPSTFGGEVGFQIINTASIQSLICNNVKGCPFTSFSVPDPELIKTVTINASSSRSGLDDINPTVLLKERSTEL

Prostaglandin G/H synthase 1, sequence (P23219 whole entry): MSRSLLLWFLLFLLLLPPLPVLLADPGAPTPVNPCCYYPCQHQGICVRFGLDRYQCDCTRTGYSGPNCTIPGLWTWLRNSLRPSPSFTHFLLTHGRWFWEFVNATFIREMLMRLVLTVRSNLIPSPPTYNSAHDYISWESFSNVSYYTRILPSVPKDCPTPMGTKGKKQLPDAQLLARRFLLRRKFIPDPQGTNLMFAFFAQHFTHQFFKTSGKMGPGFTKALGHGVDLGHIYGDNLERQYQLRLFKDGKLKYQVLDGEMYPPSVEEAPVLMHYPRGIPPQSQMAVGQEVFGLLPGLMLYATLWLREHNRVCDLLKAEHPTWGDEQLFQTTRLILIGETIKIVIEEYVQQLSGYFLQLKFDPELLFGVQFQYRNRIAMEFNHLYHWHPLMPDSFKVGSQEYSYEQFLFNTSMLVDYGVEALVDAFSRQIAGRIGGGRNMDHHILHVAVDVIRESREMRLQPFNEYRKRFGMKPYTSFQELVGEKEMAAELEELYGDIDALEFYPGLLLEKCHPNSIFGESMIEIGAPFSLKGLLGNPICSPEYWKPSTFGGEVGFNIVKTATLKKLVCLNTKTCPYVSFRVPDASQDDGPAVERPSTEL

In the case of `CC(C)OC1=C(c2ccc(S(C)(=O)=O)cc2)C(C)(CC(F)(F)F)OC1=O` (stereo not given), the IC50 [1] was “Not Active”.
Work on `CC[C@]1(C)OC(=O)C(OC(C)C)=C1c1ccc(S(C)(=O)=O)cc1` yielded a half-life [2] of 2 h, a pIC50 [1] of less than 4.07 and an ED50 (Rattus norvegicus [3]) of 3.3 mg/kg. It also gave an ED50 (Rattus norvegicus [4]) of 1.2 mg/kg, a bioavailability [5] of 100% and a Cmax [6] of 1.7 µM. The ED50 (Rattus norvegicus [7]) was 0.7 mg/kg, the ED50 (Rattus norvegicus [8]) was 0.7 mg/kg and the pIC50 [9] was 6.40.
`COc1ccc2c(c1)c(CC(=O)O)c(C)n2C(=O)c1ccc(Cl)cc1` [INDOMETHACIN] gave an ED50 (Rattus norvegicus [3]) of 0.2 mg/kg, an ED50 (Rattus norvegicus [4]) of 2 mg/kg and an ED50 (Rattus norvegicus [7]) of 1 mg/kg. The ED50 (Rattus norvegicus [8]) was 1.4 mg/kg.
In the case of `CC[C@@]1(C)OC(=O)C(OC(C)C)=C1c1ccc(S(C)(=O)=O)cc1` (single isomer, unassigned), the half-life [2] was less than 2 h, the pIC50 [1] was less than 4.00 and the ED50 (Rattus norvegicus [4]) was 4.5 mg/kg. For the same compound, the ED50 (Rattus norvegicus [7]) was 4.9 mg/kg and the pIC50 [9] was 6.30.
In the case of `CC(C)OC1=C(c2ccc(S(C)(=O)=O)cc2)C(C)(C)OC1=O`, the half-life [2] was 7.1 h, the pIC50 [1] was less than 4.00 and the ED50 (Rattus norvegicus [3]) was 0.3 mg/kg. The ED50 (Rattus norvegicus [4]) was 0.8 mg/kg, the Cmax [6] was 15 µM and the ED50 (Rattus norvegicus [7]) was 0.3 mg/kg. It also gave an ED50 (Rattus norvegicus [8]) of 0.8 mg/kg.
`CS(=O)(=O)c1ccc(C2=C(c3ccccc3)C(=O)OC2)cc1` [ROFECOXIB] showed an ED50 (Rattus norvegicus [3]) of 0.8 mg/kg, an ED50 (Rattus norvegicus [4]) of 1.5 mg/kg and an ED50 (Rattus norvegicus [7]) of 0.2 mg/kg. The ED50 (Rattus norvegicus [8]) was 1 mg/kg.
